# Screening data: PubChem, several laboratories
# In the library only some 3.8% were active in any assay of this set; here they are far more common.
# RAM inhibit = inhibitors of the yeast RAM network, primary screen, dse1pr::URA3 reporter, 5-FOA selection | S. cerevisiae dse1pr::URA3 reporter, 5-FOA growth OD615, 2 d; analog-sensitive cbk1-as2 kinase mutant strain | inhibition, % at 50 µM | 190,000 tested, 1.8% active | AID 868, 2007;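 active = inhibition above a set limit, 3 SD over mean compound inhibition, cut at about 8.4% in these data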;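 also: inhibition rescues growth on 5-FOA so higher OD means more RAM inhibition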
# NPY-Y1 antag = NPY-Y1 receptor antagonists, primary screen, cell-based; Neuropeptide Y receptor type 1 (Homo sapiens), P25929; HEK293-CNG Y1 cells, membrane potential fluorescence; NPY at EC95, then isoproterenol; inhibition, % at 3.6 µM; 200,000 tested, 1% active;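 active = inhibition above the campaign mean inhibition of all tested compounds plus 3 SD, cut at about 20% in these data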
# Target sequence (P25929 whole entry, looked up): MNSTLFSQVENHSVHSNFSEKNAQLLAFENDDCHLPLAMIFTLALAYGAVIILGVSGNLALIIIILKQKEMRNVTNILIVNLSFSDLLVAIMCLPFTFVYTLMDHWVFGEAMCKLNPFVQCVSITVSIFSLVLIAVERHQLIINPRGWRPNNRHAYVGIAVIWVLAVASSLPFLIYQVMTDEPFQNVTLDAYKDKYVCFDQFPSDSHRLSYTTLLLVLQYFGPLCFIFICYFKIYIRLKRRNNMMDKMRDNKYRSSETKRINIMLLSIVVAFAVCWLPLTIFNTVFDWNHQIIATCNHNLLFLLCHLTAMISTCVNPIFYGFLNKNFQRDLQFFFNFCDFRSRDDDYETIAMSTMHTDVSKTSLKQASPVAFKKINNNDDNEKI
#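 Test system – HEK293 Y1/CNG channel cell line · Also added – NPY agonist 25 nM, then isoproterenol 1 µM plus Ro 20-1724 25 µM · Compound dosing – one concentration, 3.6 µM, in 0.4% DMSO · Schedule – compound incubation 1 h at room temperature, readout 45 min post-stimulation · Technique – fluorescence, membrane potential probe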
# Insulin prom inh = inhibitors of insulin promoter-driven GFP, primary screen, imaging, TRM-6 cells, eGFP reporter, cell count | 130,000 tested, 0.9% active | inhibition, % at 2 µM | reporter expression induced with tamoxifen | AID 1273, 2008;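 active = inhibition above the mean plus 3 SD, with well images judged a real hit on visual review, cut at about 60% in these data, passing the limit was not always enough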
# NPY Y2 blocker = NPY-Y2 receptor antagonists, primary screen, cell-based | NPY-Y2 expressing cells, antagonist mode | 140,000 tested, 0.99% active | AID 793, 2007 | inhibition, % at 2.7 µM | Neuropeptide Y receptor type 2 (Homo sapiens), P49146; in the data active = inhibition above about 17%
# NPY-Y2 PAM-ag = NPY-Y2 potentiators or agonists, primary screen, cell-based | Neuropeptide Y receptor type 2 (Homo sapiens), P49146 | cells expressing NPY-Y2, potentiator/agonist read-out | activation, % at 3.6 µM | 220,000 tested, 0.45% active | AID 1359, 2008; in the data active = activation above about 27%;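 also: cells stimulated with NPY near EC25 plus isoproterenol at EC100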
# NPY-Y1 PAM-ag = NPY-Y1 receptor potentiators or agonists, primary screen, cell-based; activation, % at 3.6 µM; Neuropeptide Y receptor type 1 (Homo sapiens), P25929; 220,000 tested, 0.37% active; AID 1304, 2008; NPY-Y1 expressing cells, potentiator/agonist activation; in the data active = activation above about 33%, passing the limit was not always enough;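 also: cells stimulated with NPY at EC10 then isoproterenol at EC100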
# A number is an active result; i = inactive; nt = no result shown.
SMILES,RAM inhibit,NPY-Y1 antag,Insulin prom inh,NPY Y2 blocker,NPY-Y2 PAM-ag,NPY-Y1 PAM-ag
CCOc1ccc(C(=O)Nc2c3c(nn2-c2ccc(C)cc2)CS(=O)C3)cc1OCC (centres undefined),9.6,i,nt,i,i,i
O=C1C=C(NCc2ccc(Cl)cc2Cl)C2(CCCCC2)O1,i,26,nt,26,i,i
COc1ccccc1N(CC(O)COc1ccccc1C)S(=O)(=O)c1ccccc1 (centres undefined),9.7,i,i,i,i,i
COc1ccc(-n2c(Cn3c(=O)sc4ccccc43)nnc2SCC(=O)N2CCOCC2)cc1,i,i,nt,i,i,i
CCOC(=O)c1ccc(N/C=C\C(=O)c2cccc(OC)c2)cc1,10.4,i,i,i,i,i
CCOC(=O)N1CCN(C(=S)NC)CC1,i,i,72,i,i,i
C=CCNc1ncnc2c1[nH]c1ccccc12,i,i,i,i,i,i
Cc1cc(/C=C\c2nc(O)c([N+](=O)[O-])c(=O)[nH]2)c(C)n1-c1ccccc1,8.7,i,nt,nt,i,i
COCCCN1CN(Cc2ccccc2)CNC1=S,i,i,i,i,i,i
CC(C)(C)c1ccc(C(=O)CC(=O)c2cc(Cl)ccc2O)cc1,10,i,i,i,i,i
Cc1cc(/C=C2\C(=N)N3N=CSC3=NC2=O)c(C)n1Cc1ccccc1,nt,nt,nt,nt,i,i
COc1cccc(Oc2ccc(N/C=C/C(=O)C(C)(C)C)cc2)c1,i,i,75.0,i,i,i
Cc1ccc(NC(=O)CCn2nnc3ccccc32)cc1,i,i,nt,nt,i,i
O=C(Cc1ccccc1)Nc1scc(-c2ccccc2)c1C(=O)N1CCOCC1,i,i,i,i,i,i
Cn1nnnc1SCC(=O)Nc1c(Cl)cccc1Cl,i,i,i,i,i,i
CNC(=S)N1CCN(c2ccc(Cl)c(Cl)c2)CC1,i,i,nt,nt,i,i
CC(=O)c1ccc(Nc2nc(=O)c3cccnc3s2)cc1,i,i,79,i,i,i
COC(=O)c1cc(=O)n(CCc2ccccc2F)c(=Nc2ccc(F)c(Cl)c2)s1,10.0,i,nt,i,i,i
CN(C)S(=O)(=O)c1ccc(N2CCCC2)c(C(=O)Nc2nc(-c3ccc(F)cc3)cs2)c1,i,i,i,i,i,i
Cc1ccc(S(=O)(=O)CCC(=O)Nc2cccc([N+](=O)[O-])c2)cc1,i,i,i,nt,i,i
CC1CC(C)CN(CCOc2ccccc2-c2ccccc2)C1 (centres undefined),i,34,i,30,i,i
O=C(NC1CCCCC1)C(c1cccs1)N(Cc1cccs1)C(=O)c1cccs1 (centres undefined),i,41,i,18,i,i
OCCC1CN(Cc2cn[nH]c2C2CCCCC2)CCN1C1CCCC1 (centres undefined),i,i,nt,nt,i,i
COc1ccccc1N(C(=O)CCl)c1cn(C(C)=O)c2ccccc12,nt,nt,nt,nt,i,i
Cc1cccc2c1NC(=O)/C2=C\C(=O)c1cccs1,i,i,67,i,i,i
SMILES,RAM inhibit,NPY-Y1 antag,Insulin prom inh,NPY Y2 blocker,NPY-Y2 PAM-ag,NPY-Y1 PAM-ag
C/C(=C\c1ccccc1)C(=O)N1CCN(c2cccc(C(F)(F)F)c2)CC1,i,i,i,i,i,i
CCCSC(=O)N(CC)CC(=O)Nc1c(CC)cccc1CC,i,i,i,20,i,i
CC1(C)CC(NC(=O)CC2CCCCC2)CC(C)(C)N1,i,i,82,i,i,i
CC(C)COc1ccc(CSCCNC(=S)Nc2ccccc2)cc1,9.0,i,nt,i,i,i
N#C/C(=C\c1cccs1)Sc1nc2ccccc2s1,9.1,i,i,i,i,i
COc1ccc(NC(=O)C(c2ccc(OC)cc2)N(C)C(=O)CNC(C)=O)cc1 (centres undefined),i,i,77,i,i,i
O=C1c2ccccc2NC(c2c(Cl)cccc2Cl)N1Cc1ccccc1 (centres undefined),i,i,i,i,i,i
Cc1ccc(-c2nc(SCC(=O)Nc3cc(S(=O)(=O)N4CCCCC4)ccc3Cl)n[nH]2)cc1,9.5,i,i,i,i,i
CC(=O)c1cccc(Nc2nc(=O)c3cccnc3s2)c1,i,i,i,i,i,i
COC(=O)c1ccc2c(=O)[nH]c(CN3c4ccccc4CC3C)nc2c1 (centres undefined),i,i,i,i,i,i
